Legend:
[1] = biological target: T1, Amine oxidase [flavin-containing] B (Homo sapiens, UniProt P27338); assay: Inhibition of human recombinant MAO-B expressed in baculovirus infected BTI cells using p-tyramine as substrate after 15 mins by Amplex Red-based fluorescence assay; type: cell-based
T1 sequence (P27338 whole entry): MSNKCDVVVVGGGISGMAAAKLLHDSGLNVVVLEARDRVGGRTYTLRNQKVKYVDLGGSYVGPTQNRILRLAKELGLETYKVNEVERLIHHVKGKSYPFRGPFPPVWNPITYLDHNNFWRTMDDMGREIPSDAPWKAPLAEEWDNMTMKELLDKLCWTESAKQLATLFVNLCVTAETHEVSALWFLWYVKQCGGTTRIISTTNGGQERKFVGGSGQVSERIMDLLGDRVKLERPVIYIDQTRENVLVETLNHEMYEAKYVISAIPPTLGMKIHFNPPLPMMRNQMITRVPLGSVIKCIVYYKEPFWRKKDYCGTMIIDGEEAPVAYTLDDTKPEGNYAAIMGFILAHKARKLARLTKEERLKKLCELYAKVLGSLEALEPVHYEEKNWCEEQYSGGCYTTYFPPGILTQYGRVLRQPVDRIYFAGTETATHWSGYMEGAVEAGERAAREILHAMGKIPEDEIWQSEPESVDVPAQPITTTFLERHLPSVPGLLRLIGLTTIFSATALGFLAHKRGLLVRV

[2] = biological target: T2, Amine oxidase [flavin-containing] A (Homo sapiens, UniProt P21397); assay: Inhibition of human recombinant MAO-A expressed in baculovirus infected BTI cells using p-tyramine as substrate at 100000 nM after 15 mins by Amplex Red-based fluorescence assay; settings: 0.25 h, 100 µM
T2 sequence (P21397 whole entry): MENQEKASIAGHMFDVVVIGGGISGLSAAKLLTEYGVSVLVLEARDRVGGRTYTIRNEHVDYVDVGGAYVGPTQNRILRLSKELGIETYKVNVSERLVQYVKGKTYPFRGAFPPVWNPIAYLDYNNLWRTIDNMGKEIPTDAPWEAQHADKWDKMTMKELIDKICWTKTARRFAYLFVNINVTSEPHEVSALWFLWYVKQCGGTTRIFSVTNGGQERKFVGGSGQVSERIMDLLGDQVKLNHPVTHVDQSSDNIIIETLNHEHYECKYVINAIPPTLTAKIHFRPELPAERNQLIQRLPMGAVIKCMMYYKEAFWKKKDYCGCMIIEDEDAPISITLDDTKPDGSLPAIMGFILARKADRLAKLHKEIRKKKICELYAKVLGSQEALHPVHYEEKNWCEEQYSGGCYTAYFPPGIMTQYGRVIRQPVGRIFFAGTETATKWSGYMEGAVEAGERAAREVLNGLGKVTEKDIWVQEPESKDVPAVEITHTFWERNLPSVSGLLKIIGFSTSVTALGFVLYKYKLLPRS
Procedure, shortened: (§1)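 Recombinant hMAO-A or hMAO-B, set to oxidize 165 pmol p-tyramine/min in controls, preincubated with compound for 15 min at 37 °C in the dark. Reaction started with Amplex Red, horseradish peroxidase (1 U/mL) and p-tyramine. Resorufin fluorescence read at 37 °C (ex 545, em 590 nm), with an enzyme-free buffer blank subtracted. Single highest concentration tested: 100000 nM, or 1×10⁶ nM.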

[3] = biological target: T1, Amine oxidase [flavin-containing] B; assay: Inhibition of human recombinant MAO-B expressed in baculovirus infected BTI cells using p-tyramine as substrate at 100000 nM after 15 mins by Amplex Red-based fluorescence assay; settings: 0.25 h; for inhibition (INH): bti, 100 µM; procedure, shortened: as §1
[4] = biological target: T1, Amine oxidase [flavin-containing] B; assay: Inhibition of human recombinant MAO-B expressed in baculovirus infected BTI cells using p-tyramine as substrate at 1x10'6 nM after 15 mins by Amplex Red-based fluorescence assay; settings: 0.25 h; procedure, shortened: as §1

IC50 [1] | inhibition (INH) [2] | SMILES | other results
69400 nM | Not Active | CC(=O)N1N=C(c2ccncc2)OC1c1ccc(Cl)c(Cl)c1 (stereo not given) | –
204 nM | – | CC(=O)N1N=C(c2ccc(Cl)cc2)O[C@@H]1c1ccc(Cl)c(Cl)c1 | –
19.3 nM | Not Active | CC(=O)N1N=C(c2ccc(C)cc2)OC1c1ccc(Cl)c(Cl)c1 (stereo not given) | –
2460 nM | Not Active | CC(=O)N1N=C(c2ccccc2C)OC1c1ccc(Cl)c(Cl)c1 (stereo not given) | –
67.7 nM | Not Active | CC(=O)N1N=C(c2ccc(Br)cc2)OC1c1ccc(Cl)c(Cl)c1 (stereo not given) | –
– | Not Active | CC(=O)N1N=C(c2ccccc2)OC1c1ccc(Cl)c(Cl)c1 (stereo not given) | inhibition at 100 µM ([3]; BTI): 40%

Second part, the molecule before the results:

SMILES | IC50 [1] | inhibition (INH) [2] | other results
CC(=O)N1N=C(c2ccc([N+](=O)[O-])cc2)O[C@H]1c1ccc(Cl)c(Cl)c1 | 523 nM | – | –
CC(=O)N1N=C(c2ccc(Cl)cc2)OC1c1ccc(Cl)c(Cl)c1 (racemic) | 627 nM | Not Active | –
CC(=O)N1N=C(c2ccc(Cl)cc2)O[C@H]1c1ccc(Cl)c(Cl)c1 | – | – | inhibition (INH) [3]: Not Active
CC(=O)N1N=C(c2ccc([N+](=O)[O-])cc2)OC1c1ccc(Cl)c(Cl)c1 (racemic) | 9.46 nM | Not Active | –
O=C(NCCN1CCOCC1)c1ccc(Cl)cc1 [MOCLOBEMIDE] | – | – | inhibition (INH) [4]: Not Active
CC(=O)N1N=C(c2ccc(N(C)C)cc2)OC1c1ccc(Cl)c(Cl)c1 (stereo not given) | – | Not Active | inhibition (INH) [3]: Not Active
CC(=O)N1N=C(c2ccc([N+](=O)[O-])cc2)O[C@@H]1c1ccc(Cl)c(Cl)c1 | 7.61 nM | – | –
CC(=O)N1N=C(c2ccc(C#N)cc2)OC1c1ccc(Cl)c(Cl)c1 (stereo not given) | – | Not Active | inhibition (INH) [3]: Not Active
COc1ccc(C2=NN(C(C)=O)C(c3ccc(Cl)c(Cl)c3)O2)cc1 (stereo not given) | 218 nM | Not Active | –

From ChEMBL document CHEMBL3769340, “Drug design, synthesis, in vitro and in silico evaluation of selective monoaminoxidase B inhibitors based on 3-acetyl-2-dichlorophenyl-5-aryl-2,3-dihydro-1,3,4-oxadiazole chemical scaffold” (Eur J Med Chem, 2016)
